Screens deposited in PubChem BioAssay by several laboratories.
TAAR1 antag = human TAAR1 antagonism. inhibition, % at 3 µM. CHO RD-HGA16 TAAR1, Fluo-8 calcium fluorescence, antagonist. Q96RJ0. hit rate 1.5% among 360,000;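 active means inhibition above a per-plate cutoff, the mean inhibition of test compounds on that plate plus 3 SD, cut at about 49% in these data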;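 further: 0% = DMSO plus EC80 beta-PEA response and 100% = DMSO alone without agonist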
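test system = CHO RD-HGA16 cells bearing hTAAR1 | replication = singlicate | controls = DMSO-only wells and EC80 β-PEA-stimulated wells | reagent = EC80 β-phenethylamine stimulus | read-out basis = percent inhibition of PEA-evoked calcium signal, max/basal emission ratio | schedule = seeding 17-24 h prior, 75-min 37 °C, 30-min RT dye loading | signal = kinetic Fluo-8 calcium fluorescence measurement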
GPR7 antag = human neuropeptides B/W receptor 1 antagonism. hit rate 1.1% among 290,000. GPR7-expressing cells, fluorescence antagonist assay. AID 1861. inhibition, % at 4.4 µM; in the data active means inhibition above about 16%, passing the limit was not always enough;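 further: cells stimulated with the agonist NPW; 0% = agonist with vehicle and 100% = vehicle without agonist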
DAGLB inhibitor = blocks human DAGLB lipase activity; Q8NCG7; HEK293T DAGLB membrane lysate, EnzChek fluorogenic substrate; inhibition, % at 5.17 µM; hit rate 0.059% among 340,000; AID 504411; in the data active means inhibition above about 34%;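 further: 0% = enzyme with vehicle and 100% = wells lacking enzyme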
Target sequence (Q8NCG7 whole entry, looked up): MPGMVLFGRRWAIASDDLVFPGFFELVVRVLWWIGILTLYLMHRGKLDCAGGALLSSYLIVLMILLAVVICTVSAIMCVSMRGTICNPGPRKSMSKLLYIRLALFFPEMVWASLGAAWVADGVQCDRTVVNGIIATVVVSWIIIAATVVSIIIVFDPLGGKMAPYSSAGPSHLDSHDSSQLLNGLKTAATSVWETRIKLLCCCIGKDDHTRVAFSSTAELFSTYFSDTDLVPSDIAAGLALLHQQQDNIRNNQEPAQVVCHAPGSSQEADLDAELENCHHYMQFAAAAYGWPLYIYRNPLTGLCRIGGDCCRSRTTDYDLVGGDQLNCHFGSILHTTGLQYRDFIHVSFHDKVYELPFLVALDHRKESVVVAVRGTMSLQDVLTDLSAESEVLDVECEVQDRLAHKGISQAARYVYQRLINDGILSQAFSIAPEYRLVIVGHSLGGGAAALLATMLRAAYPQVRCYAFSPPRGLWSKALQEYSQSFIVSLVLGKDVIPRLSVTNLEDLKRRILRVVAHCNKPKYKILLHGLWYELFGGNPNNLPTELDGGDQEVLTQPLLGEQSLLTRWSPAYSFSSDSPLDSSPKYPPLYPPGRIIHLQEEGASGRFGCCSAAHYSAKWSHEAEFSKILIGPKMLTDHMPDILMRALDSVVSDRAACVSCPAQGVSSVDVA
MPTP inh = permeability transition pore inhibition | hit rate 1.4% among 360,000 | isolated mouse mitochondria, Ca2+ swelling absorbance, 30 min | inhibition, % at 10 µM;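 active means inhibition of 50% or more, scaled per plate between neutral and stimulator controls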;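 further: 0% = DMSO wells given calcium and 100% = 1 mM EGTA wells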
TAAR1 ag = agonists of human TAAR1 | Q96RJ0 | CHO RD-HGA16 TAAR1, Fluo-8 calcium fluorescence; vehicle wells 0%, saturating PEA agonist 100% | activation, % at 3 µM | hit rate 0.99% among 360,000;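 active means activation above the mean activation of all test compounds in the run plus 3 SD, cut at about 38% in these data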
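test system = CHO RD-HGA16 cells carrying human TAAR1 plus Gα16 | schedule = 17-24 h seeding, 75 min 37 °C dye, 30 min RT | compound dosing = 3 µM single concentration | control set = DMSO and PEA EC100 | replicates = n 1 | signal = Fluo-8 fluorescence, 5 s baseline then 140 s kinetic read | measure = percent activation vs PEA EC100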
MPTP counter = membrane potential counter-screen of mitochondrial pore inhibitors | shares compounds with MPTP inh | isolated mitochondria, Rhodamine 123 fluorescence | inhibition, % at 10 µM | hit rate 78% among 5,000 | AID 624504;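 further: 0% = DMSO vehicle and 100% = positive control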
MPTP abs DR = MPTP inhibition, dose response swelling confirmation. shares compounds with MPTP inh. isolated mitochondria swelling, absorbance. IC50, µM. hit rate 58% among 780. AID 651561; in the data active means IC50 below about 20 µM
MPTP counter DR = active in counter-screen for permeability transition pore inhibitors. shares compounds with MPTP inh. isolated mitochondria counterscreen, fluorescence read-out. IC50, µM. hit rate 49% among 780; in the data active means IC50 below about 80 µM
nonsel antag count = counter-screen for TAAR1 antagonists: nonselective antagonists; shares compounds with TAAR1 antag; counterscreen cell line, calcium fluorescence, antagonist mode; inhibition, % at 3 µM; hit rate 77% among 2,400; AID 651780;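 further: CHO-Ga16 host cells stimulated with ATP at an EC80 level; 0% = agonist EC80 plus vehicle and 100% = vehicle without agonist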
TAAR1 antag conf = human TAAR1 antagonism, confirmed. shares compounds with TAAR1 antag. TAAR1-expressing cells, fluorescence antagonist read-out. inhibition, % at 3 µM. hit rate 40% among 2,400. AID 651785; in the data active means inhibition above about 49%;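 further: CHO-Ga16 host cells challenged with agonist PEA near its EC80; 0% = agonist at EC80 plus vehicle and 100% = vehicle with no agonist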
Ga16 nonsel ag = nonselective Ga16 agonist in TAAR1 antagonist counter-screen. activation, % at 3 µM. shares compounds with TAAR1 antag. hit rate 18% among 2,400. Ga16-expressing cells, calcium fluorescence, agonist counterscreen; in the data active means activation above about 12%;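 further: 0% = vehicle wells and 100% = saturating stimulus response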
TAAR1 ag counter = activates human TAAR1 in antagonist counter-screen | shares compounds with TAAR1 antag | hTAAR1 cell line, fluorescence activation, agonist mode | activation, % at 3 µM | hit rate 2% among 2,400 | AID 651955; in the data active means activation above about 37%;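 further: CHO cells stably expressing TAAR1 with calcium dye readout; 0% = DMSO vehicle and 100% = full agonist response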
Starred values were filed as active, the others as inactive; / = not tested or not shown. Shown are actives, neighbours in structure and some others; about 4% of the full set was active somewhere. Unless noted, no stated cut-off is given here; in the data, active means inhibition above about 22%; inactive means the rest.

SMILES	TAAR1 antag	GPR7 antag	DAGLB inhibitor	MPTP inh	TAAR1 ag	MPTP counter	others
COC(=O)C1(CC2CC(c3cccc(Br)c3)=NO2)CCN(C(=O)OC(C)(C)C)CC1 (centres undefined)	71.0*	5.5	-6.7	53.7*	11.6	57.2*	nonsel antag count=29.3*;TAAR1 antag conf=63.8*;Ga16 nonsel ag=5.0;TAAR1 ag counter=6.7
CC(C)[C@H](N)C(=O)N[C@H]1CCC2C3CC=C4C[C@@H](O)CC[C@]4(C)C3CC[C@@]21C (some centres undefined)	7.8	/	2.1	2.3	6.9	/
COc1cc(/C=C(\C#N)c2nc3ccccc3[nH]2)cc(Br)c1OCc1ccccc1	59.8*	-5.7	-0.9	63.6*	7.9	72.9*	nonsel antag count=46.9*;TAAR1 antag conf=56.4*;Ga16 nonsel ag=7.8;TAAR1 ag counter=4.9
O=C(c1cc(-c2ccccc2)nc2ccccc12)N1CCCC1	-15.7	-12.2	-2.0	0.7	3.9	/
COc1ccc(C(=O)Nc2ccc(-c3cn4ccsc4n3)cc2)cc1S(=O)(=O)N1CCOCC1	62.4*	-5.8	1.2	58.1*	16.9	9.1	MPTP abs DR=>100;MPTP counter DR=>80;nonsel antag count=25.4*;TAAR1 antag conf=48.6*;Ga16 nonsel ag=6.4;TAAR1 ag counter=4.2
O=C1NC[C@H](CCCCN2CCN(Cc3ccccc3)C(=O)C2=O)N(CCc2ccccc2)C1=O	-7.1	/	/	-0.8	7.2	/
Cc1ccc(C(=O)C2C(=O)C3CCC2C3)cc1 (centres undefined)	-0.4	/	/	0.9	2.5	/
N#C/C(=C(/O)c1ccc(Br)s1)c1nc2ccccc2[nH]1	11.4	6.6	2.4	3.1	1.2	/
COC(=O)C1=C(C)N(Cc2ccc(F)cc2)C(=S)NC1c1ccc(F)cc1 (centres undefined)	34.7	/	/	/	-2.4	/
Cc1ccc(-c2noc(CCC(=O)NCCN3CCN(Cc4ccccc4)CC3)n2)cc1	7.3	-3.5	-3.8	2.9	10.3	/
Cc1ccc(C(c2sc3ncnn3c2O)N2CCCCC2)cc1 (centres undefined)	-16.2	-13.0	0.6	0.9	-0.7	/
COc1ccc(NC(=S)NC(NC(=O)c2cccc(Cl)c2)C(Cl)(Cl)Cl)c([N+](=O)[O-])c1 (centres undefined)	10.1	-3.9	4.5	92.3*	28.6	51.0*
COc1ccccc1NS(=O)(=O)c1cccc(NC(=O)Nc2ccccc2)c1	98.1*	-9.8	0.5	82.0*	35.4	86.2*	nonsel antag count=60.2*;TAAR1 antag conf=94.3*;Ga16 nonsel ag=15.1*;TAAR1 ag counter=50.4*
C#CC1c2ccccc2CCN1CC=C (centres undefined)	-13.1	/	/	/	0.0	/
CCOc1ccc(S(=O)(=O)Nc2cccc(N(C)S(C)(=O)=O)c2)cc1	11.6	0.0	1.1	94.7*	9.9	41.8*
CN1CCN(C(=O)C(=O)c2cn(CC(=O)N3CCCCCC3)c3ccccc23)CC1	0.1	/	1.2	-0.6	1.7	/
O=C(Nc1ccccc1)Nc1ccc(F)c([N+](=O)[O-])c1	-1.1	33.3*	-2.5	94.3*	19.5	98.7*
COc1cc(/C=C(\C#N)c2nc3ccccc3[nH]2)ccc1Oc1ccc([N+](=O)[O-])cn1	84.2*	6.3	-1.8	78.2*	20.3	55.0*	nonsel antag count=49.5*;TAAR1 antag conf=65.5*;Ga16 nonsel ag=10.7;TAAR1 ag counter=9.4
O=C(CCc1ccc(S(=O)(=O)NCCc2ccccc2)cc1)N1CCN(Cc2ccc3c(c2)OCO3)CC1	34.5	1.6	1.3	54.5*	31.0	23.9*
CN1CCS/C1=C/C=C1\SC(=S)N(CC(=O)O)C1=O	40.0	8.4	-26.8	1.4	32.5	/
COc1cccc(C(=O)N[C@@H](CC(C)C)C(=O)N2CCC[C@H]2C(=O)NCc2ccccc2)c1	-11.0	/	/	/	-1.3	/
O=C(Nc1ccc(Cl)cc1)OCCn1nnnc1C(c1ccccc1Cl)N1CCOCC1 (centres undefined)	10.6	16.0	-4.5	72.4*	3.4	85.2*
N#Cc1ccc(OCC(=O)Nc2ccncc2)cc1	-0.2	-11.8	1.5	-0.9	-2.5	/
COc1ccc(C(O)c2nc(-c3ccncc3)cs2)cc1 (centres undefined)	-25.6	/	/	56.6*	11.9	66.2*
O=C(N/N=C/c1cn(-c2cccs2)nc1-c1ccccc1)c1ccccc1O	75.2*	-4.6	-2.3	98.6*	11.4	31.9*	nonsel antag count=54.8*;TAAR1 antag conf=60.3*;Ga16 nonsel ag=13.4*;TAAR1 ag counter=9.7
SMILES	TAAR1 antag	GPR7 antag	DAGLB inhibitor	MPTP inh	TAAR1 ag	MPTP counter	others
COc1ccccc1N(C)S(=O)(=O)c1ccc(C(=O)NCCc2ccc(F)cc2)cc1	42.2	-0.2	-1.9	-0.2	15.6	/
CCn1c(C)nc([N+](=O)[O-])c1Sc1ccc(F)cc1	3.5	1.1	-1.4	76.6*	-0.1	-0.8	MPTP abs DR=>100;MPTP counter DR=>80
NC(=S)NNC(=O)Nc1ccc(Cl)c(Cl)c1	13.1	9.2	-2.2	72.3*	11.8	69.9*
COc1ccc(S(=O)(=O)Nc2ccccc2C(=O)Nc2nc(-c3ccc(F)cc3)cs2)cc1OC	90.5*	16.5	6.4	96.6*	9.3	42.3*	nonsel antag count=51.8*;TAAR1 antag conf=61.2*;Ga16 nonsel ag=9.3;TAAR1 ag counter=4.5
NC(=O)c1ncn([C@@H]2O[C@H](C(=O)N[C@H](Cc3ccccc3)C(=O)N3CCN(c4ccc(Cl)cn4)CC3)[C@@H](O)[C@H]2O)n1	-20.9	/	/	/	5.7	/
COc1ccc(-c2nnc(-c3ccc(OCC(C)C)cc3)o2)cc1	9.4	-13.8	-0.1	0.7	0.1	/
C/C(=N\OCc1nc2ccccc2c(=O)n1/N=C/c1cc([N+](=O)[O-])ccc1O)c1ccccc1	64.1*	-15.3	8.1	74.5*	9.1	50.6*	nonsel antag count=30.9*;TAAR1 antag conf=46.6;Ga16 nonsel ag=8.2;TAAR1 ag counter=5.2
COCCN1C(=O)[C@H]2C[C@@]13O[C@H](c1ccccn1)N=C3CC1c3ccccc3C[C@@]12C (some centres undefined)	-16.0	/	/	/	0.7	/
C=CC[C@H](CC(=O)OC(C)(C)C)C(=O)OC[C@@H]1CCCN1C(=O)[C@@H](CC=C)CC(=O)N[C@H](CO)Cc1ccccc1	26.9	/	-3.0	0.4	11.4	/
Nc1nc(SCC(=O)Nc2ccccc2)[nH]c(=O)c1-c1ccccc1	-1.9	-7.1	-0.3	1.7	6.3	/
COc1ccc([C@H]2CC(=O)C=C(c3ccc(CNC(=O)OC(C)(C)C)cc3)C2)cc1	83.2*	/	-7.0	70.9*	19.0	80.4*	nonsel antag count=47.0*;TAAR1 antag conf=67.9*;Ga16 nonsel ag=11.7*;TAAR1 ag counter=7.8
OCc1ccccc1Cn1ccnc1	-18.6	/	-0.6	-1.0	1.1	/
Cc1cc(C)c2sc(N(CCCN(C)C)C(=O)c3ccc(S(=O)(=O)N(C)Cc4ccccc4)cc3)nc2c1	50.0*	/	-0.5	82.1*	34.7	-11.9	MPTP abs DR=8.78*;MPTP counter DR=45*;nonsel antag count=39.1*;TAAR1 antag conf=40.1;Ga16 nonsel ag=26.2*;TAAR1 ag counter=46.4*
O=C(NCc1ccccc1)C1C(c2ccccc2)=Nc2ccccc2N1C(=O)c1cccnc1 (centres undefined)	-17.3	/	/	0.2	2.2	/
COc1ccc(CCN2C(=O)CN=C2Nc2ccc(F)cc2)cc1OC	0.2	2.0	0.2	-1.7	4.7	/
